hERG protect – compounds protecting human hERG from proarrhythmic drug block. 0.51% of 310,000 active. Q12809. CHO-hERG, FluxOR thallium flux, dofetilide IC70 present. AID 1511. activation (rescue from dofetilide block), less the hit threshold, % at 10 µM;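 active = activation above the mean of controls blocked by dofetilide plus 5 SD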;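 also: thallium influx through hERG after potassium depolarization seen as dye fluorescence rise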
Cl transport mod – modulators of human KCC2 chloride dependent transport. AID 1456. B-score of Tl+ flux slope (higher = more flux/activation; lower = inhibition) at 10 µM. 2.2% of 190,000 active. KCC2 cells, thallium flux FluoZin-2 fluorescence. Q9H2X9;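 active = thallium flux slope and its plate-corrected score both differing from the plate sample mean at a set confidence after two filtering rounds, in either direction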;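 also: slope of fluorescence scaled to starting intensity during 10 to 20 s after thallium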
KCNQ1 act – potentiates or activates the human KCNQ1 potassium channel; CHO-K1 KCNQ1, thallium flux FluxOR fluorescence; stronger effect = higher value; B-score at 10 µM; 0.35% of 310,000 active; AID 2648;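 active = fluorescence ratio B-score, a plate-corrected score, at least three library SD, with initial intensity B-score within 5 SD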
Target sequence (P51787 whole entry, looked up): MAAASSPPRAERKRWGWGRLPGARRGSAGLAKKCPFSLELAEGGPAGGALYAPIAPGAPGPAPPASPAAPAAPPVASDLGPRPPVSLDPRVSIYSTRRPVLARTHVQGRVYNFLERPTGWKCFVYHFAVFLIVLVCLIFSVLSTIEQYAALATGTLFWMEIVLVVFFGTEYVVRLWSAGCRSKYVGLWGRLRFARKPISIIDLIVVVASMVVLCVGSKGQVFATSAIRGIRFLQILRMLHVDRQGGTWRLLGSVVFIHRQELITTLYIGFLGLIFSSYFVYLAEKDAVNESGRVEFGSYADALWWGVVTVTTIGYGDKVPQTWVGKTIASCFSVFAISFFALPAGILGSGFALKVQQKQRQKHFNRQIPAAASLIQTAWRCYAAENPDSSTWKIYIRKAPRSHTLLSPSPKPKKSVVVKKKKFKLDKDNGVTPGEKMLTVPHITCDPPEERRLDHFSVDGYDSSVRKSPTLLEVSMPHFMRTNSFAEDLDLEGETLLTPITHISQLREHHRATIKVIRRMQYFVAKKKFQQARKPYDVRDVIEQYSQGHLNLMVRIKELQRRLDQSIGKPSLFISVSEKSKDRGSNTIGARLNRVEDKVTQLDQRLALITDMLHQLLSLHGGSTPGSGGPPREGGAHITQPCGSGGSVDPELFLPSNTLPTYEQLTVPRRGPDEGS
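System: Stable KCNQ1 CHO-K1 line | Incubation: 90 min dye loading and 20 min compound exposure, both at room temperature | Measure: Ratio B score | Medium: Assay buffer for compound exposure, DMSO matched across wells | Compound dosing: Single-concentration screen | Probe or stimulus: K+/Tl+ depolarizing stimulus | Measured by: Kinetic FluxOR fluorescence, 10 s baseline plus 110 s post-stimulus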
KCNQ1 block – blocks the human KCNQ1 potassium channel. AID 2642. 1.3% of 310,000 active. CHO-K1 KCNQ1, FluxOR thallium flux fluorescence; stronger effect = higher value. P51787. B-score at 10 µM;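 active = compounds whose thallium flux B-score, printed positive for inhibition, exceeds three library SD while starting fluorescence stays within three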;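 also: channel opened by potassium depolarization with thallium stimulus after 20 min compound exposure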
SUMO Mot1 rescue – inhibitors of SUMOylation pathway: yeast Mot1-301 growth rescue; growth rescue, % at 18.8 µM; S. cerevisiae Mot1-301 growth rescue, ATP luminescence, 38.5C; percent above DMSO median, 100 means doubled; 1% of 320,000 active;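 active = every valid replicate shows activation above 250% relative to neutral control wells; inactive = the rest, any valid replicate at or below 250%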;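 also: OY570 slx delta 5 strain wells were the positive control but not used for scaling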
AI-2 QS modul – modulates the Vibrio harveyi AI-2 quorum sensing system | 0.4% of 300,000 active | Vibrio harveyi JMH597 AI-2 luminescence/OD600 ratio, 9 h; stronger effect = lower value; strain lacks LuxN and CqsS sensors; 0 = neutral-control median | activity change, % at 7.5 µM; in the data active = activity change below about -75%, passing the limit was not always enough; inconclusive = no clear call, values can overlap the other calls;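 also: luminescence divided by OD600 gain over 9 h not by final OD600 alone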
KCC2 sec1 – confirmation of human KCC2 transport modulators. normalised thallium flux (F/F0 slope) at 10 µM. 15% of 3,700 active. AID 1713. HEK293-KCC2, thallium flux, FluoZin2 fluorescence; stronger effect = higher value. shares compounds with Cl transport mod;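 active = thallium flux slope above the same plate's solvent-only control mean plus 3 SD; inconclusive = the two replicate wells disagree; inactive = no significant difference from solvent-only control wells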
KCC2 bumet counter – thallium flux persisting under bumetanide in KCC2 cells, counter-screen secondary assay; normalized thallium flux at 10 µM; HEK293-KCC2 + bumetanide/ouabain, thallium flux FluoZin2; stronger effect = higher value; shares compounds with Cl transport mod; 49% of 3,700 active; AID 1714;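 active = thallium entry rate above the same plate's blocked-transporter control wells by more than 3 SD; inconclusive = the two repeat wells disagree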;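 also: raw slope of fluorescence over initial fluorescence between 10 and 20 s after thallium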
KCC2 secondary2 – confirmation of human KCC2 transport modulators; shares compounds with Cl transport mod; HEK293-KCC2, thallium flux FluoZin2 fluorescence; actives lie on both sides; F/F0 rise rate, 10–20 s post-thallium; normalized thallium flux at 10 µM; 23% of 3,700 active; AID 1715;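 active = thallium flux slope more than 3 SD above or below the plate's solvent-only control mean, mostly below; inconclusive = the two repeat wells disagreed; inactive = no significant shift from solvent-only controls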;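 also: raw slope with 0.1% DMSO as baseline and bumetanide as block control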
HEK counter1 – acts in parental HEK cells, KCC2 counter-screen | shares compounds with Cl transport mod | HEK293 parental cells, thallium flux FluoZin2, ouabain; baseline-ratio fluorescence slope, 10–20 s after thallium | thallium flux rate (normalised fluorescence) at 10 µM | 46% of 3,700 active;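 active = thallium flux rate significantly above the same plate's solvent-only control wells, beyond their mean plus 3 SD; inconclusive = the two replicate wells gave conflicting results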
KCC2 ouabain – confirmation of human KCC2 modulators with ouabain | AID 1717 | 48% of 3,700 active | shares compounds with Cl transport mod | raw Tl+ flux slope (below DMSO = inhibition, above = activation) at 10 µM | HEK293-KCC2, thallium flux FluoZin2 fluorescence; bidirectional: low = inhibitor, high = activator;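 active = thallium flux slope beyond 3 SD from same-plate DMSO control mean in most replicates, usually higher, sometimes lower; inconclusive = repeat tests gave conflicting results; inactive = no significant difference from controls in most replicates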;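 also: slope of initial-normalized fluorescence between seconds 10 and 20 after thallium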
HEK counter2 – parental HEK flux effect, counter-screen 2 | 33% of 3,700 active | HEK293 parental, thallium flux FluoZin-2 fluorescence slope | thallium flux slope at 10 µM | AID 1718 | shares compounds with Cl transport mod;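 active = thallium flux slope above the same plate's solvent-control mean plus 3 SD in both duplicate wells; inconclusive = duplicate wells that disagreed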;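 also: run without ouabain in cells lacking the KCC2 cotransporter; slope of fluorescence scaled to its starting value between 10 and 20 s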
KCNQ1 block val – human KCNQ1 channel inhibition, validation assay; shares compounds with KCNQ1 block; KCNQ1 cell line, FluxOR thallium flux fluorescence; inhibition, % at 10 µM; 93% of 1,600 active; AID 588353;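 active = primary screen active, with duplicate mean exceeding buffer control mean plus 3 SD of buffer wells, cut at about 28% in these data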;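 also: 0% = buffer control ratio and 100% = XE991 inhibitor control ratio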
CHO Tl flux – counter-screen for KCNQ1 inhibitors: effect in parental CHO cells; 21% of 1,600 active; shares compounds with KCNQ1 block; parental CHO-K1, FluxOR thallium flux fluorescence ratio; stronger effect = lower value; zero means no signal rise above baseline; fluorescence ratio (Tl flux) at 10 µM;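 active = mean of duplicate thallium-flux fluorescence ratios in parental host cells more than 5 SD below the buffer control mean, cut at about 0.38 in these data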;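 also: ratio is peak minus minimum fluorescence divided by baseline fluorescence; actives read low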
KCNQ2 inh – rat KCNQ2 inhibition in KCNQ1 inhibitor specificity screen; shares compounds with KCNQ1 block; KCNQ2 cells, FluxOR thallium flux fluorescence; inhibition, % at 10 µM; 71% of 1,600 active; AID 651746;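 active = mean percent inhibition of the KCNQ2 thallium signal more than 5 SD above the buffer-only control wells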;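 also: KCNQ2 expressed in CHO cells; 0% = buffer control wells and 100% = XE-991 inhibitor control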
KCNQ1 KCNE1 spec – KCNQ1 inhibitor that also blocks human KCNQ1/KCNE1 channel. shares compounds with KCNQ1 block. KCNQ1/KCNE1 cells, FluxOR thallium flux fluorescence. inhibition, % at 10 µM. 77% of 1,600 active;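 active = mean percent inhibition of duplicate wells above the buffer-only control mean plus 3 SD of those controls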;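 also: 0% = buffer only wells and 100% = XE-991 inhibitor control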
Mot1 SUMO dose – SUMO pathway inhibitors in yeast Mot1-301 growth | shares compounds with SUMO Mot1 rescue | S. cerevisiae Mot1-301 galactose growth, ATP luminescence, 24 h; -100 = growth of slx-deleted rescue strain | growth activity, percent, % at 42 µM | 2,300 tested, under 10 active | AID 493004;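 active = Signal drops as the depositor expects, and the fitted half-maximal dose is no more than ten times the top valid tested dose; inconclusive = Poor fit, or a flat curve whose signal drops by 30% to 70%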;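 also: more negative values mean stronger growth rescue toward the control strain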
Starred values were filed as active, the others as inactive; i = inactive; ? = inconclusive; / = no result given; + = active, no number. In the library only some 4.2% were active in any assay of this set; here they are far more common.

SMILES	hERG protect	Cl transport mod	KCNQ1 act	KCNQ1 block	SUMO Mot1 rescue	AI-2 QS modul	KCC2 sec1	KCC2 bumet counter	KCC2 secondary2	HEK counter1	KCC2 ouabain	HEK counter2	KCNQ1 block val	CHO Tl flux	KCNQ2 inh	KCNQ1 KCNE1 spec	others
COc1ccc(CNC(=O)CN2C(=O)CCSc3ccc(S(=O)(=O)N4CCCC4)cc32)cc1	-5	/	i	i	22	27	/	/	/	/	/	/	/	/	/	/
Cn1c(-c2sc3cc(C(F)(F)F)cnc3c2-c2cccs2)n[nH]c1=S	-5	10*	i	i	+	10	0.009	0.015*	0.031	0.0099*	?	0.01	/	/	/	/	Mot1 SUMO dose=0
O=[N+]([O-])c1c(NCCCO)cc(Sc2nc3ccccc3s2)c2nonc12	-12	3.2*	i	i	782*	-8	0.0064	0.019*	0.033	0.013*	?	0.016*	/	/	/	/	Mot1 SUMO dose=-2
CCOc1ccccc1CNC(=O)C1CCN(c2nc3ccccc3o2)CC1	-9	/	i	i	21	21	0.017	?	?	0.007	0.014	0.0097	/	/	/	/
O=C(CCc1ccccc1)c1c(O)cc(O)cc1O	-38	-1.4*	i	10*	-3	-81*	0.0054	0.0051	0.025*	0.0081	?	0.011	123*	0.37*	102%*	177%*
O=C(O)c1ccc(NC2=C(Cl)C(=O)c3ccccc3C2=O)cc1	-45	-6.5*	i	15*	71	?	0.01	0.0094*	0.035	0.0036	0.017*	0.011	167*	0.26*	118%*	+
O=C(Nc1nc(-c2ccccc2)cs1)c1ccccc1NS(=O)(=O)c1ccc(F)cc1	-29	-6.5*	i	10*	-25	37	0.0058	?	0.017*	?	0.0096*	0.0097	105*	0.33*	i	151%*
O=C(Cn1cnc2ccccc2c1=O)Nc1ccc(N2CCOCC2)cc1	-6	0.82	i	i	0	-25	/	/	/	/	/	/	/	/	/	/
CCn1c2ccccc2c2nnc(NN)nc21	-8	1.3	i	i	-9	29	/	/	/	/	/	/	/	/	/	/
c1ccc(-c2cn3nc4c(nc3n2)CCCC4)cc1	-17	-4.5*	i	8*	-11	9	0.0076	0.005	0.026*	?	0.016*	0.0081*	40*	0.4	76%*	76%*
CCOC(=O)N1CCN(c2nc3ccccc3nc2C(C#N)S(=O)(=O)c2ccc(C)cc2)CC1 (stereo not given)	-10	/	i	9*	-12	-11	0.01	0.0062	0.027*	?	?	?	61*	0.51	i	50%*
Nc1c(C(=O)c2ccccc2)sc2nsc(SCCN3CCCC3)c12	-26	4.2*	i	8*	8	/	0.006*	0.0072	0.03	0.0074	0.014*	0.01	108*	0.21*	i	144%*
CC(C)(C)OC(=O)NCCCCCO	/	/	/	/	15	/	/	/	/	/	/	/	/	/	/	/
Cc1ccc(CN2CCSCC2)cc1	-4	/	i	i	8	24	/	/	/	/	/	/	/	/	/	/
Cc1cccc(N2C(=O)CC(Sc3nc(C)cc(C)n3)C2=O)c1 (stereo not given)	-7	0.89	i	i	323	27	/	/	/	/	/	/	/	/	/	/
COC(=O)c1[nH]c2cc(C)ccc2c1NC(=O)CN1CCOCC1	-7	0.97	i	i	-14	15	/	/	/	/	/	/	/	/	/	/
Cn1c(Oc2ccc(Cl)cc2)c(C=O)c2ccccc21	-3	/	i	i	47	4	/	/	/	/	/	/	/	/	/	/
CCCNC(=O)NC(=O)CSc1ccc2c(c1)OCCO2	/	-0.79	/	/	41	/	/	/	/	/	/	/	/	/	/	/
Cc1ccc(O)c(C(=O)CC(=O)c2cccc(F)c2)c1	-1	51*	27*	i	538*	-40	0.0059	0.05*	0.059*	0.058*	0.055*	0.053*	/	/	/	/	Mot1 SUMO dose=-1
CCc1oc2ccccc2c1C(=O)c1cc(Br)c(O)c(Br)c1	-28	-1.6	i	9*	-34	29	0.0067	0.019*	0.022*	0.011*	?	?	77*	0.5	i	43%*
Cn1c(-c2ccc3c(c2)OCO3)cnc1NC(=O)CCC(=O)NCCc1ccccc1	-20	-3.7*	i	i	676*	11	0.0077	0.0066	0.03	0.0078	0.019	?	/	/	/	/	Mot1 SUMO dose=-1
CC12CCC3c4ccc(O)cc4CCC3C1CCC2=O (stereo not given)	/	/	/	/	98	/	/	/	/	/	/	/	/	/	/	/

High-throughput results deposited in PubChem by several laboratories.
